Experimental data taken from ChEMBL document CHEMBL1268844, “Synthesis of novel 3-amino and 29-hydroxamic acid derivatives of glycyrrhetinic acid as selective 11β-hydroxysteroid dehydrogenase 2 inhibitors” (Bioorg Med Chem, 2010).

Experiments:
[1] = target: T1, 11-beta-hydroxysteroid dehydrogenase type 2 (Homo sapiens, UniProt P80365); assay: Inhibition of human recombinant 11beta-HSD2 expressed in HEK293 cells assessed as conversion of [1,2,6,7-3H]-cortisol to cortisone by scintillation counting; assay type: cell-based
T1 sequence (P80365 whole entry): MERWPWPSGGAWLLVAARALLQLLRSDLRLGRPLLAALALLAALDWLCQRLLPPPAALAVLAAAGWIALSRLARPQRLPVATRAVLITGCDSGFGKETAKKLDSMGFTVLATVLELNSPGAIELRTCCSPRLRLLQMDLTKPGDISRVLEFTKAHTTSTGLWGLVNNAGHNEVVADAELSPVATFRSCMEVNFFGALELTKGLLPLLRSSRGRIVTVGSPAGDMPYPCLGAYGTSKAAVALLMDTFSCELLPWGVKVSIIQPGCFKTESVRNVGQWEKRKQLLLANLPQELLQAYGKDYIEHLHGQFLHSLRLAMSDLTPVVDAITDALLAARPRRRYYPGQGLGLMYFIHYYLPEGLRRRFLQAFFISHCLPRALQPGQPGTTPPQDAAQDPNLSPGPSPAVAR

[2] = target: T2, 11-beta-hydroxysteroid dehydrogenase type 2 (Homo sapiens) (UniProt P80365); assay: Inhibition of human recombinant 11beta-HSD2 expressed in HEK293 cells assessed as residual conversion of [1,2,6,7-3H]-cortisol to cortisone at 0.2 uM by scintillation counting; assay type: cell-based
T2 sequence (whole entry): T1 sequence (P80365 whole entry)
Summary of the method: (§1)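 HEK-293 cells transfected with pcDNA3 encoding human enzyme carrying C-terminal FLAG tag. Compounds diluted from DMSO stocks, used immediately, screened at final 200 nM. Reactions stopped with methanol containing 2 mM unlabeled cortisone and cortisol. Steroids separated by TLC, then scintillation counting; readout is residual substrate conversion.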

[3] = target: T3, 11-beta-hydroxysteroid dehydrogenase 1 (Homo sapiens, UniProt P28845); assay: Inhibition of human recombinant 11beta-HSD1 expressed in HEK293 cells assessed as residual conversion of [1,2-3H]-cortisone to cortisol at 0.2 uM by scintillation counting; assay type: cell-based; summary of the method: as §1
Target sequence in this assay (P28845 whole entry, looked up): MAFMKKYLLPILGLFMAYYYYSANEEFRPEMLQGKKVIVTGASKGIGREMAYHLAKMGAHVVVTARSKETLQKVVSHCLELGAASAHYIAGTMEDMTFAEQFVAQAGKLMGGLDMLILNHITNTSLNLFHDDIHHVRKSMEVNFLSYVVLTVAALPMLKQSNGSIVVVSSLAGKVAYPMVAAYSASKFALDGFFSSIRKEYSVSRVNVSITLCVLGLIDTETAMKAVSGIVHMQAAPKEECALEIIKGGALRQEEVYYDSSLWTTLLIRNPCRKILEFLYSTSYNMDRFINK

[4] = target: T3, 11-beta-hydroxysteroid dehydrogenase 1; assay: Inhibition of human recombinant 11beta-HSD1 expressed in HEK293 cells assessed as conversion of [1,2-3H]-cortisone to cortisol by scintillation counting; assay type: cell-based
Target sequence in this assay (P28845 whole entry): as the sequence (P28845 whole entry, looked up) above

[5] = Selectivity ratio of IC50 for human recombinant 11beta-HSD2 to IC50 for human recombinant 11beta-HSD1

Structure (SMILES) | IC50 [1] [nM] | Activity [2] [%] | Activity [3] [%] | IC50 [4] [nM] | Ratio [5]
CC1(C)[C@H](NS(=O)(=O)C(F)(F)F)CC[C@]2(C)[C@H]3C(=O)C=C4[C@@H]5C[C@@](C)(C(=O)O)CC[C@]5(C)CC[C@@]4(C)[C@]3(C)CC[C@@H]12 | – | 50 | 99 | – | –
CC(=O)O[C@H]1CC[C@]2(C)[C@H]3C(=O)C=C4[C@@H]5C[C@@](C)(C(=O)N(O)C(C)(C)C)CC[C@]5(C)CC[C@@]4(C)[C@]3(C)CC[C@H]2C1(C)C | – | 85 | 86 | – | –
CC(=O)N[C@H]1CC[C@]2(C)[C@H]3C(=O)C=C4[C@@H]5C[C@@](C)(C(=O)N(C)O)CC[C@]5(C)CC[C@@]4(C)[C@]3(C)CC[C@H]2C1(C)C | – | 4 | 72 | – | –
CC1(C)C(=O)CC[C@]2(C)[C@H]3C(=O)C=C4[C@@H]5C[C@@](C)(C(=O)O)CC[C@]5(C)CC[C@@]4(C)[C@]3(C)CC[C@@H]12 | – | – | – | 619 | –
CC1(C)[C@@H](NS(=O)(=O)C(F)(F)F)CC[C@]2(C)[C@H]3C(=O)C=C4[C@@H]5C[C@@](C)(C(=O)O)CC[C@]5(C)CC[C@@]4(C)[C@]3(C)CC[C@@H]12 | – | 22 | 87 | – | –
CN(O)C(=O)[C@@]1(C)CC[C@]2(C)CC[C@]3(C)C(=CC(=O)[C@@H]4[C@@]5(C)CC[C@@H](NS(=O)(=O)C(F)(F)F)C(C)(C)[C@@H]5CC[C@]43C)[C@@H]2C1 | – | 82 | 88 | – | –
CN(O)C(=O)[C@@]1(C)CC[C@]2(C)CC[C@]3(C)C(=CC(=O)[C@@H]4[C@@]5(C)CC[C@H](NS(=O)(=O)C(F)(F)F)C(C)(C)[C@@H]5CC[C@]43C)[C@@H]2C1 | – | 44 | 71 | – | –
C=CCONC(=O)[C@@]1(C)CC[C@]2(C)CC[C@]3(C)C(=CC(=O)[C@@H]4[C@@]5(C)CC[C@H](OC(C)=O)C(C)(C)[C@@H]5CC[C@]43C)[C@@H]2C1 | – | 84 | 99 | – | –
CON(C)C(=O)[C@@]1(C)CC[C@]2(C)CC[C@]3(C)C(=CC(=O)[C@@H]4[C@@]5(C)CC[C@H](OC(C)=O)C(C)(C)[C@@H]5CC[C@]43C)[C@@H]2C1 | – | 72 | 95 | – | –

Second part, led by results:

IC50 [1] [nM] | Activity [2] [%] | Activity [3] [%] | IC50 [4] [nM] | Structure (SMILES) | Ratio [5]
4.9 | 5 | 43 | 61.9 | CON[C@@H]1CC[C@]2(C)[C@H]3C(=O)C=C4[C@@H]5C[C@@](C)(C(=O)O)CC[C@]5(C)CC[C@@]4(C)[C@]3(C)CC[C@H]2C1(C)C | –
14.5 | 2 | 33 | 42.7 | CON[C@H]1CC[C@]2(C)[C@H]3C(=O)C=C4[C@@H]5C[C@@](C)(C(=O)O)CC[C@]5(C)CC[C@@]4(C)[C@]3(C)CC[C@H]2C1(C)C | –
– | 7 | 71 | – | CN(O)C(=O)[C@@]1(C)CC[C@]2(C)CC[C@]3(C)C(=CC(=O)[C@@H]4[C@@]5(C)CC[C@H](O)C(C)(C)[C@@H]5CC[C@]43C)[C@@H]2C1 | –
– | 4 | 58 | – | CC1(C)[C@@H](NS(C)(=O)=O)CC[C@]2(C)[C@H]3C(=O)C=C4[C@@H]5C[C@@](C)(C(=O)O)CC[C@]5(C)CC[C@@]4(C)[C@]3(C)CC[C@@H]12 | –
2130 | – | – | 929 | CONC(=O)[C@@]1(C)CC[C@]2(C)CC[C@]3(C)C(=CC(=O)[C@@H]4[C@@]5(C)CC[C@H](O)C(C)(C)[C@@H]5CC[C@]43C)[C@@H]2C1 | 0.4
– | 4 | 32 | – | CC1(C)[C@H](NS(C)(=O)=O)CC[C@]2(C)[C@H]3C(=O)C=C4[C@@H]5C[C@@](C)(C(=O)O)CC[C@]5(C)CC[C@@]4(C)[C@]3(C)CC[C@@H]12 | –
– | – | – | 1160 | CC1(C)[C@@H](O)CC[C@]2(C)[C@H]3C(=O)C=C4[C@@H]5C[C@@](C)(C(=O)NO)CC[C@]5(C)CC[C@@]4(C)[C@]3(C)CC[C@@H]12 | –
458 | – | – | 825 | CC(=O)N[C@H]1CC[C@]2(C)[C@H]3C(=O)C=C4[C@@H]5C[C@@](C)(C(=O)O)CC[C@]5(C)CC[C@@]4(C)[C@]3(C)CC[C@H]2C1(C)C | –
– | – | – | 626 | CC(=O)O[C@H]1CC[C@]2(C)[C@H]3C(=O)C=C4[C@@H]5C[C@@](C)(C(=O)NO)CC[C@]5(C)CC[C@@]4(C)[C@]3(C)CC[C@H]2C1(C)C | –
– | – | – | 1510 | CO/N=C1\CC[C@]2(C)[C@H]3C(=O)C=C4[C@@H]5C[C@@](C)(C(=O)O)CC[C@]5(C)CC[C@@]4(C)[C@]3(C)CC[C@H]2C1(C)C | –
– | 30 | 93 | – | CON[C@H]1CC[C@]2(C)[C@H]3C(=O)C=C4[C@@H]5C[C@@](C)(C(=O)N(C)O)CC[C@]5(C)CC[C@@]4(C)[C@]3(C)CC[C@H]2C1(C)C | –
